Laboratory results: ChEMBL document CHEMBL4321824, “Structure-Activity Relationships of cyclo(l-Tyrosyl-l-tyrosine) Derivatives Binding to Mycobacterium tuberculosis CYP121: Iodinated Analogues Promote Shift to High-Spin Adduct” (J Med Chem, 2019)

Biological target: T1, Cytochrome P450 (Mycobacterium tuberculosis, UniProt A0A0T9WNE5)
T1 sequence (A0A0T9WNE5 whole entry): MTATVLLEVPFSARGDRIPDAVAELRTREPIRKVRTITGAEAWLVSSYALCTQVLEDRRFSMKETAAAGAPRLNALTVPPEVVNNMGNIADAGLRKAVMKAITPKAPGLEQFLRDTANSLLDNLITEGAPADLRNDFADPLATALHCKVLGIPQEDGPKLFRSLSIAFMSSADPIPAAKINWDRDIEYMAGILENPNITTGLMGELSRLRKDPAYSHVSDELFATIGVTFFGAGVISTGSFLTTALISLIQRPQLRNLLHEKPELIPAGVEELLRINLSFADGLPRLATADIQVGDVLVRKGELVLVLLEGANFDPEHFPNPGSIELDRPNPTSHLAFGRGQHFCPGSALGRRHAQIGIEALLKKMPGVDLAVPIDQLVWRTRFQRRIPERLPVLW
Test: Potency index, ratio of cyclo(L-Tyrosine-L-tyrosine) Kd to test compound Kd for binding affinity to Mycobacterium tuberculosis CYP121 expressed in Escherichia coli HMS174 (DE3) by UV-visible scanning spectrophotometric analysis
Details: not given

Which Ratio does the source give for COc1ccc(C[C@@H]2NC(=O)[C@H](Cc3ccc(O)cc3)NC2=O)cc1 here?
Its Ratio is 3.

Biological target: T1, Cytochrome P450
Test: Potency index, ratio of cyclo(L-Tyrosine-L-tyrosine) Kd for binding affinity to Mycobacterium tuberculosis CYP121 expressed in Escherichia coli HMS174 (DE3) to test compound Kd for binding affinity to Mycobacterium tuberculosis His6-tagged CYP121 by UV-visible scanning spectrophotometric analysis
Details: not given

O=C1N[C@@H](Cc2ccc(O)c(I)c2)C(=O)N[C@H]1Cc1ccc(O)cc1 was tested. Which Ratio did it give?
Its Ratio is “<= 100”.

Which Ratio does the source give for O=C1N[C@@H](Cc2ccc(I)cc2)C(=O)N[C@H]1Cc1ccc(I)cc1 here?
The Ratio was “<= 100”.

Which Ratio does the source give for O=C1N[C@@H](Cc2ccc(O)c(I)c2)C(=O)N[C@H]1Cc1ccc(O)c(I)c1 here?
The Ratio was “<= 100”.

Biological target: T1, Cytochrome P450
Test: Binding affinity to Mycobacterium tuberculosis CYP121 expressed in Escherichia coli HMS174 (DE3) by UV-visible scanning spectrophotometric analysis
Details: not given
In short: (§1)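 Spectrophotometric titration of 3–4 µM CYP121 (untagged or N-terminal His6-tagged) at 25 °C in 100 mM potassium phosphate, 200 mM KCl, pH 7.8. Ligand in DMSO added stepwise from 0 µM until no further spectral change; spectra recorded 250–800 nm. Difference spectra taken against ligand-free enzyme, and peak-minus-trough ΔAmax plotted against [ligand]. KD obtained by hyperbolic fit, or Hill fit for sigmoidal data.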

COc1ccc(C[C@@H]2NC(=O)[C@H](Cc3ccc(OC)cc3)NC2=O)cc1 was tested. Which Kd did it give?
Its Kd is 29.4 µM.

How did the Kd turn out when COc1ccc(C[C@@H]2NC(=O)[C@H](Cc3ccc(O)cc3)NC2=O)cc1 was run?
Its Kd is 10.4 µM.

How did the Kd turn out when O=C1N[C@@H](Cc2ccccc2)C(=O)N[C@H]1Cc1ccccc1 was run?
The Kd was 2.4 µM.

How did the Kd turn out when O=C1N[C@@H](Cc2ccc(O)cc2)C(=O)N[C@H]1Cc1ccccc1 was run?
Its Kd is 80.8 µM.

O=C1N[C@@H](Cc2ccc(I)cc2)C(=O)N[C@H]1Cc1ccc(I)cc1 was tested. Which Kd did it give?
Its Kd is 0.72 µM.

With O=C1N[C@@H](Cc2ccc(F)cc2)C(=O)N[C@H]1Cc1ccc(F)cc1 as the molecule, how does the Kd read?
The Kd was 6.3 µM.

O=C1N[C@@H](Cc2ccc(O)c(I)c2)C(=O)N[C@H]1Cc1ccc(O)c(I)c1 was tested. Which Kd did it give?
The Kd was 0.45 µM.

Biological target: T1, Cytochrome P450
Test: Binding affinity to Mycobacterium tuberculosis CYP121 expressed in Escherichia coli HMS174 (DE3) assessed as compound-adduct formation by measuring high spin complex at 0.5 to 2 mM incubated for 20 mins by EPR Spectroscopic method (reference value: 0%)
Details: not given
In short: (§2)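 EPR samples contained 155 µM CYP121 (untagged or His6-tagged) in 100 mM HEPES, 100 mM KCl, pH 7.5, with ligand or DMSO at a final 0.5–2 mM depending on solubility. Samples were incubated 20 min at room temperature and briefly centrifuged before spectra were recorded; the high-spin heme signal was assessed.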

Which Activity does the source give for COc1ccc(C[C@@H]2NC(=O)[C@H](Cc3ccc(OC)cc3)NC2=O)cc1 here?
Its Activity is 56%.

With COc1ccc(C[C@@H]2NC(=O)[C@H](Cc3ccc(O)cc3)NC2=O)cc1 as the molecule, how does the Activity read?
Its Activity is 64%.

Which Activity does the source give for O=C1N[C@@H](Cc2ccccc2)C(=O)N[C@H]1Cc1ccccc1 here?
The Activity was 0%.

How did the Activity turn out when O=C1N[C@@H](Cc2ccc(O)cc2)C(=O)N[C@H]1Cc1ccccc1 was run?
Its Activity is 1.4%.

O=C1N[C@@H](Cc2ccc(I)cc2)C(=O)N[C@H]1Cc1ccc(I)cc1 was tested. Which Activity did it give?
Its Activity is 7.5%.

How did the Activity turn out when O=C1N[C@@H](Cc2ccc(F)cc2)C(=O)N[C@H]1Cc1ccc(F)cc1 was run?
The Activity was 1.5%.

Which Activity does the source give for O=C1N[C@@H](Cc2ccc(O)cc2)C(=O)N[C@H]1Cc1ccc(O)cc1 here?
The Activity was 2.7%.

How did the Activity turn out when O=C1N[C@@H](Cc2ccc(O)c(I)c2)C(=O)N[C@H]1Cc1ccc(O)c(I)c1 was run?
Its Activity is 100%.

Biological target: T1, Cytochrome P450
Test: Binding affinity to Mycobacterium tuberculosis Mycobacterium tuberculosis CYP121 expressed in Escherichia coli HMS174 (DE3) assessed as compound-adduct formation by measuring high spin complex by UV-visible scanning spectrophotometric analysis relative to control
Design: concentration or dose not given beside the values
Details: not given
In short: (§3)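 Fraction of high-spin heme taken from UV-Vis titration spectra of CYP121 (untagged or His6-tagged; 3–4 µM, 25 °C, 100 mM potassium phosphate, 200 mM KCl, pH 7.8). %HS calculated from absorbances at 415 and 393 nm using LS and HS extinction coefficients.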

For COc1ccc(C[C@@H]2NC(=O)[C@H](Cc3ccc(OC)cc3)NC2=O)cc1, which Activity is on record?
Its Activity is 35%.

Which Activity does the source give for COc1ccc(C[C@@H]2NC(=O)[C@H](Cc3ccc(O)cc3)NC2=O)cc1 here?
Its Activity is 61%.

Which Activity does the source give for O=C1N[C@@H](Cc2ccccc2)C(=O)N[C@H]1Cc1ccccc1 here?
Its Activity is 3%.

For O=C1N[C@@H](Cc2ccc(O)cc2)C(=O)N[C@H]1Cc1ccccc1, which Activity is on record?
The Activity was 5%.

Which Activity does the source give for O=C1N[C@@H](Cc2ccc(I)cc2)C(=O)N[C@H]1Cc1ccc(I)cc1 here?
The Activity was 3%.

How did the Activity turn out when O=C1N[C@@H](Cc2ccc(F)cc2)C(=O)N[C@H]1Cc1ccc(F)cc1 was run?
The Activity was 1%.

With O=C1N[C@@H](Cc2ccc(O)cc2)C(=O)N[C@H]1Cc1ccc(O)cc1 as the molecule, how does the Activity read?
Its Activity is 52%.

O=C1N[C@@H](Cc2ccc(O)c(I)c2)C(=O)N[C@H]1Cc1ccc(O)c(I)c1 was tested. Which Activity did it give?
The Activity was 100%.

Biological target: T1, Cytochrome P450
Test: Stability in Mycobacterium tuberculosis assessed as CYP121-catalyzed turnover
Assay type: ADME
Details: not given

With O=C1N[C@@H](Cc2ccc(O)c(I)c2)C(=O)N[C@H]1Cc1ccc(O)cc1 as the molecule, how does the Stability read?
Its Stability is “Stable”.

With COc1ccc(C[C@@H]2NC(=O)[C@H](Cc3ccc(OC)cc3)NC2=O)cc1 as the molecule, how does the Stability read?
Its Stability is “Stable”.

How did the Stability turn out when COc1ccc(C[C@@H]2NC(=O)[C@H](Cc3ccc(O)cc3)NC2=O)cc1 was run?
Its Stability is “Stable”.

How did the Stability turn out when O=C1N[C@@H](Cc2ccccc2)C(=O)N[C@H]1Cc1ccccc1 was run?
The Stability was “Stable”.

How did the Stability turn out when O=C1N[C@@H](Cc2ccc(O)cc2)C(=O)N[C@H]1Cc1ccccc1 was run?
The Stability was “Stable”.

How did the Stability turn out when O=C1N[C@@H](Cc2ccc(I)cc2)C(=O)N[C@H]1Cc1ccc(I)cc1 was run?
Its Stability is “Stable”.

O=C1N[C@@H](Cc2ccc(F)cc2)C(=O)N[C@H]1Cc1ccc(F)cc1 was tested. Which Stability did it give?
The Stability was “Stable”.

For O=C1N[C@@H](Cc2ccc(O)c(I)c2)C(=O)N[C@H]1Cc1ccc(O)c(I)c1, which Stability is on record?
Its Stability is “Stable”.

System: Mycobacterium tuberculosis
Test: Antimycobacterial activity against Mycobacterium tuberculosis H37Rv assessed as reduction in bacterial growth after 7 days by resazurin based fluorescence assay
Assay type: functional
Details: 168 h
In short: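 Mtb H37Rv grown in 7H9 with ADC to OD 0.6–0.8, then diluted to OD600 0.001 and added to 1:2 serial compound dilutions (usually from 100 µM; 0.1% DMSO). Incubated 7 days at 37 °C, then 0.05% w/v resazurin for 24 h at 37 °C. Fluorescence read at 590 nm, background subtracted, and survival expressed relative to untreated wells. Rifampicin served as positive control.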

O=C1N[C@@H](Cc2ccc(O)c(I)c2)C(=O)N[C@H]1Cc1ccc(O)cc1 was tested. Which MIC did it give?
The MIC was > 100 µM.

COc1ccc(C[C@@H]2NC(=O)[C@H](Cc3ccc(OC)cc3)NC2=O)cc1 was tested. Which MIC did it give?
Its MIC is > 100 µM.

COc1ccc(C[C@@H]2NC(=O)[C@H](Cc3ccc(O)cc3)NC2=O)cc1 was tested. Which MIC did it give?
The MIC was > 100 µM.

How did the MIC turn out when O=C1N[C@@H](Cc2ccccc2)C(=O)N[C@H]1Cc1ccccc1 was run?
Its MIC is > 100 µM.

How did the MIC turn out when O=C1N[C@@H](Cc2ccc(O)cc2)C(=O)N[C@H]1Cc1ccccc1 was run?
The MIC was > 100 µM.

For O=C1N[C@@H](Cc2ccc(I)cc2)C(=O)N[C@H]1Cc1ccc(I)cc1, which MIC is on record?
The MIC was > 100 µM.

How did the MIC turn out when O=C1N[C@@H](Cc2ccc(F)cc2)C(=O)N[C@H]1Cc1ccc(F)cc1 was run?
Its MIC is > 100 µM.

With O=C1N[C@@H](Cc2ccc(O)c(I)c2)C(=O)N[C@H]1Cc1ccc(O)c(I)c1 as the molecule, how does the MIC read?
Its MIC is > 100 µM.

Biological target: T1, Cytochrome P450
Test: Binding affinity to Mycobacterium tuberculosis His6-tagged CYP121 assessed as compound-adduct formation by measuring high spin complex at 0.5 to 2 mM incubated for 20 mins by EPR Spectroscopic method (reference value: 0%)
Details: not given
In short: as §2

Which Activity does the source give for O=C1N[C@@H](Cc2ccc(O)c(I)c2)C(=O)N[C@H]1Cc1ccc(O)cc1 here?
The Activity was 86%.

Biological target: T1, Cytochrome P450
Test: Binding affinity to Mycobacterium tuberculosis His6-tagged CYP121 assessed as compound-adduct formation by measuring high spin complex by UV-visible scanning spectrophotometric analysis relative to control
Design: concentration or dose not given beside the values
Details: not given
In short: as §3

Which Activity does the source give for O=C1N[C@@H](Cc2ccc(O)c(I)c2)C(=O)N[C@H]1Cc1ccc(O)cc1 here?
The Activity was 98%.

Biological target: T1, Cytochrome P450
Test: Binding affinity to Mycobacterium tuberculosis His6-tagged CYP121 by UV-visible scanning spectrophotometric analysis
Details: not given
In short: as §1

For O=C1N[C@@H](Cc2ccc(O)c(I)c2)C(=O)N[C@H]1Cc1ccc(O)cc1, which Kd is on record?
Its Kd is 280 nM.
